CHT inh – inhibitors of human choline transporter CHT | AID 488975 | B-score at 10 µM | 0.86% of 310,000 active | Q9GZV3 | CHT-expressing cells, membrane potential dye, choline response; hits give low values;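 active = B-score over 3 SD under the library average, and starting fluorescence ratio not unusually high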;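 note: choline stimulus applied at its EC90 after an EC20 pre-addition; B-score computed on integrated fluorescence ratio after choline addition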
HSF1 activator – increases HSF-1 driven luciferase reporter signal; NIH3T3-HGL HSF-1 luciferase reporter, MG132, 8 h; 100% = twice DMSO control signal; activation, % at 9 µM; 1.7% of 300,000 active;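 active = mean replicate activation of at least 50% with a set share of replicates each reaching 50%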;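 note: 0% = median of the neutral control wells and 100% = twice that signal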
Lipid droplet – modulators of hepatic lipid droplet formation; AID 1656; AML12 mouse hepatocytes, oleate lipid droplets, BODIPY imaging; inhibition, % at 6.5 µM; 0.4% of 240,000 active;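 active = lipid droplet intensity inhibited by at least 50%, with more than 500 cells counted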
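Assay system: AML12 hepatocytes (mouse) / Also added: 100 µM oleic acid challenge / Times: overnight treatment with compound plus oleate / Detection: high-content imaging of BODIPY-stained droplets and DAPI nuclei / Evaluation: % inhibition of lipid droplet signal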
CHT PAM – human CHT allosteric activation | 0.49% of 310,000 active | B-score at 10 µM | AID 488977 | CHT-expressing cells, membrane potential dye, choline EC20; hits give high values; LV-AA mutant CHT in HEK293 cells;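 active = initial fluorescence not abnormally high and integrated response B-score, plate-corrected, over 3 SD above library mean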
HSF1 inh – HSF1 inhibition. NIH3T3-HGL HSE-luciferase, MG132-induced, luminescence 8 h; hits give low values. activity change, negative = inhibition, % at 7.5 µM (by protocol). 0.77% of 300,000 active. AID 2098;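 active = more than half of replicate wells show activity change below -50%, luminescence cut by over half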;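 note: luciferase reports HSF-1 transcriptional activity via heat shock element; 0% = median of DMSO wells and -100% = zero luminescence signal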
PHOSPHO1 inh – inhibitors of human PHOSPHO1 phosphatase | inhibition, % at 13.3 µM | recombinant PHOSPHO1, absorbance phosphatase assay | Q8TCT1 | 1.1% of 290,000 active; in the data active = inhibition above about 60%
Target sequence (Q8TCT1 whole entry, looked up): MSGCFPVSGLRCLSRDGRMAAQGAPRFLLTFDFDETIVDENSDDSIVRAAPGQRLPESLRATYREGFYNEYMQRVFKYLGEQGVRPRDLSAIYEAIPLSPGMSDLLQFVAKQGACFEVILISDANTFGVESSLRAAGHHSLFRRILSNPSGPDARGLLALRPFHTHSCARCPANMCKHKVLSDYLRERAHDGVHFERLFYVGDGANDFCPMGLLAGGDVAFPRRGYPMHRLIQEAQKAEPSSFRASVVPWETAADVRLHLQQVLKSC
Active calls of the source: *; i = inactive; · = not tested or not shown. Only some compounds are listed: those with a hit (about 4.9% of all), similar ones and a draw of the others.

SMILES	CHT inh	HSF1 activator	Lipid droplet	CHT PAM	HSF1 inh	PHOSPHO1 inh
CC(=O)Nc1ccc(C(=O)OCC(=O)c2ccc(C)c([N+](=O)[O-])c2)cc1	i	58*	·	i	20	7
Cc1cccc(NC(=O)/C=C/c2ccc(Cl)cc2)n1	i	67*	0	i	36	-18
Cn1cnnc1Sc1ccc(/C=C/C(=O)c2ccc(O)cc2)cc1[N+](=O)[O-]	i	58*	-3	i	30	30
Cc1ccc2oc(-c3ccccc3)nc2c1	i	69*	10	i	36	-29
O=C(O)/C=C\c1cccc(-n2cnnn2)c1	i	·	10	i	·	2
COc1ccc(Cc2nc3ccc(C(=O)N4C[C@@H](C)O[C@@H](C)C4)cc3o2)cc1OC	i	12	12	i	8	64*
CN(C)C(=O)CSc1n[nH]c(=O)[nH]c1=O	i	-92	-14	i	-89*	36
Cc1ccc(-n2c(N)c(C(N)=O)sc2=S)c(C)c1	i	6	·	i	1	88*
Cc1ccc(-n2c(Cc3cccn3C)nnc2SCC(N)=O)cc1	i	0	·	i	2	21
CC(CN1C(C)CCCC1C)OC(=O)c1ccccc1Br (configuration not stated)	i	-2	21	i	-9	20
CC1=C(C(=O)OCc2ccccc2)C(c2ccccc2Cl)NC(=O)N1CCCC(=O)O (configuration not stated)	i	10	3	i	-5	-36
Cc1nc(NC(=O)c2csc3ccccc23)sc1C	i	61*	·	i	31	-8
CCN(CC)c1ccc(/C=N/Nc2nc3ccccc3[nH]2)cc1	·	431*	-89	·	269	-4
CCC(C)(C)n1nnnc1C(c1cc2cc(C)cc(C)c2[nH]c1=O)N1CCN(Cc2ccc3c(c2)OCO3)CC1 (configuration not stated)	·	54*	16	·	21	11
COc1ccc(-c2ccc3c(N)c(C(=O)c4cccc(OC)c4)sc3n2)cc1	i	16	13	i	12	89*
CC(C)c1ccc(N(C(=O)c2csnn2)C(C(=O)NC2CCCC2)c2ccncc2)cc1 (configuration not stated)	i	53*	-1	i	21	35
Cc1ccccc1OCCn1cc(/C(N)=N/O)c2ccccc21	i	11	12	i	11	3
C(#Cc1ccccc1)CN1CCN(c2ccccn2)CC1	i	-79	·	i	-72*	7
CN(CC(O)Cn1c2ccccc2c2ccccc21)S(C)(=O)=O (configuration not stated)	i	·	-7	i	·	28
CCCOc1ccc(C(NC(=O)CC(C)C)NC(=O)CC(C)C)cc1OC	i	13	-10	i	-1	9
CCCCn1c(-c2csc3ccccc23)n[nH]c1=S	i	-8	5	i	-6	95*
O=C(O)C1CCCCC1C(=O)NCc1ccccc1 (configuration not stated)	i	-1	-8	i	-2	4
CCN(CC)S(=O)(=O)c1ccc(C(=O)NC(=S)N(CCO)Cc2ccccc2)cc1	i	13	6	i	2	-1
COc1ccc(C2CC2/C(=N/OC(=O)c2cccs2)c2ccccc2)cc1 (configuration not stated)	i	14	-8	i	24	1
CCCN(CCC)CCCNC(=O)c1cn(C)c2ccc(S(=O)(=O)N(C)C3CCCCC3)cc2c1=O	i	-12	-18	i	-5	12
SMILES	CHT inh	HSF1 activator	Lipid droplet	CHT PAM	HSF1 inh	PHOSPHO1 inh
Oc1ccc(Cl)cc1-c1cc(-c2ccco2)[nH]n1	i	140*	·	i	77	0
COc1ccc(N2CCN(C(=O)c3ccc(CS(=O)Cc4ccc(C)cc4)o3)CC2)cc1 (configuration not stated)	i	12	3	i	5	9
Nc1ccc(-c2nc3ccc([N+](=O)[O-])cc3[nH]2)cc1	i	16	-5	i	18	-20
CCC(=O)Nc1ccccc1C(=O)OCC(=O)c1ccccc1	i	79*	·	i	35	-21
CCCC(=O)Nc1nnc(SCC(=O)NCc2ccco2)s1	i	-15	0	i	-10	-12
NC(=O)C(C(=O)/C=C/c1ccc(Cl)cc1)=C1SCCS1	i	210*	-7	i	120	15
O=C1c2cccc3c(N4CCCCC4)ccc(c23)C(=O)N1CCO	i	109*	·	i	83	1
COc1cccc(C(=O)COC(=O)C(C)N2C(=O)C3C4C=CC(C4)C3C2=O)c1 (configuration not stated)	i	57*	2	i	17	-1
CCN(CC)CCn1c(NC(=O)c2ccc(C)cc2)nc2ccccc21	i	57*	-15	i	14	-24
CCOc1ccccc1CN1CCNC(=O)C1CC(=O)NCCC1=CCCCC1 (configuration not stated)	i	6	-4	i	11	9
CCc1ccc2nc(NC(=O)c3ccc4c(=O)[nH]c(CN5CCOCC5)nc4c3)sc2c1	i	19	·	i	4	31
CCc1nnc(NC(=O)c2nn(-c3ccccc3)nc2C)s1	i	5	-8	i	-1	-20
C=C1CCN(CC(=O)OC)S(=O)(=O)c2ccccc21	i	13	41	i	6	22
Cc1cccc(N(C(=O)c2ccco2)C(C(=O)NC2CCCC2)c2ccco2)c1C (configuration not stated)	·	9	11	·	-1	27
CCOc1ccc(N2CSC(=S)N(c3ccc(OCC)cc3)C2)cc1	i	-71	-29	i	-65*	-18
Nc1ccc2nc(SCc3ccc([N+](=O)[O-])cc3)sc2c1	i	98*	·	i	57	-11
CCOc1ccc(-c2cn(-c3ccccc3OC)c(=S)[nH]2)cc1	i	-4	-2	i	-3	-94
Cn1ccnc1SCC(=O)c1ccc2ccccc2c1	i	213*	3	i	207	4
Cc1cc(NS(=O)(=O)c2ccc(NC(=O)CSc3nc4ncc(Br)cc4[nH]3)cc2)nc(C)n1	i	-4	-2	i	9	72*
CC(=O)Nc1ccc(NC2=C/C(=N/S(=O)(=O)c3cccs3)c3ccccc3C2=O)cc1	i	-94	-20	i	-95*	48
CCN(c1ccccc1)S(=O)(=O)c1ccc(NC(=O)c2nc(S(C)(=O)=O)ncc2Cl)cc1	i	14	-6	i	-2	12
CCOc1cc(N2CCOCC2)c(OCC)cc1NC(=O)COC(=O)c1ccccc1C	i	-1	·	i	9	-4

Screening data (PubChem)
